Measured values from different studies.
Cell line: A549
Observed: cell growth or viability

Structure (SMILES) | assay | conditions | endpoint | result
CC[C@@]1(OC(=O)[C@@H]2CCCN2)C(=O)OCc2c1cc1n(c2=O)Cc2cc3cc4c(cc3nc2-1)OCO4 | MTT |  | IC50 | 0.031 µM
N#Cc1ccc(CN2C(=O)/C(=N\NC(=O)c3cc4ccccc4[nH]3)c3ccccc32)cc1 |  | 30 µM | inhibition | 94.6%
CN1C[C@H](C(=O)N[C@]2(C)O[C@@]3(O)[C@@H]4CCCN4C(=O)[C@H](Cc4ccccc4)N3C2=O)C=C2c3cccc4[nH]cc(c34)C[C@H]21 | MTT | 72 h | EC50 | 13 µM
O=C(c1ccc(F)cc1)c1c[nH]c2ncc(-c3ccnc(N4CCNCC4)c3)cc12 | MTT | 10 µM, 48 h | viability | 101%
CC(=O)O[C@H]1C[C@H](O[C@H]2[C@@H](O)C[C@H](O[C@H]3[C@@H](O)C[C@H](O[C@H]4CC[C@@]5(C)[C@H](CC[C@@H]6[C@@H]5C[C@@H](O)[C@]5(C)[C@@H](C7=CC(=O)OC7)CC[C@]65O)C4)O[C@@H]3C)O[C@@H]2C)O[C@H](C)[C@H]1O | MTT | 5 µM, 24 h | inhibition | 73.9%
O=C(N/N=C1\C(=O)N(Cc2ccccc2)c2ccc(Cl)cc21)c1cc2ccccc2[nH]1 |  | 30 µM | inhibition | 99.7%
CS(=O)(=O)N1CCN(c2ccc(-c3cnc4[nH]cc(C(=O)c5ccc(F)cc5)c4c3)cn2)CC1 | MTT | 10 µM, 48 h | viability | 97.3%
Cc1c(Cc2cccc(N(C)S(=O)(=O)CCCNCCCC(=O)N3CCN(c4ccc(Nc5c(C(N)=O)cnc6ccc(-c7cnc8ccccc8c7)cc56)cc4C(F)(F)F)CC3)c2)c(=O)oc2cc(OC(=O)N(C)C)ccc12 | CCK-8 |  | GI50 | 4.66 µM
N.N.[Cl][Pt][Cl] | MTT |  | GI50 | 14.3 µM
COc1cc([C@@H]2c3cc4c(cc3[C@H](O)[C@H]3COC(=O)[C@H]23)OCO4)cc(OC)c1OC | MTT | 72 h | EC50 | 0.024 µM
O=C(N/N=C1\C(=O)N(Cc2ccccc2)c2ccc(Br)cc21)c1cc2ccccc2[nH]1 |  | 30 µM | inhibition | 96.1%
C[C@]12CC[C@H](O)C[C@H]1CC[C@@H]1[C@@H]2C[C@@H](O)[C@]2(C)[C@@H](C3=CC(=O)OC3)CC[C@]12O | MTT | 5 µM, 24 h | inhibition | 72.3%
CCOC(=O)CCn1cc(C(=O)c2ccc(F)cc2)c2cc(-c3ccc(N4CCN(C(=O)OC(C)(C)C)CC4)nc3)cnc21 | MTT | 10 µM, 48 h | viability | 90.2%
N.N.[Cl][Pt][Cl] | SRB | 72 h | EC50 | 4.5 µM
O=C(N/N=C1\C(=O)N(Cc2ccc(Cl)cc2)c2ccccc21)c1cc2ccccc2[nH]1 |  | 30 µM | inhibition | 96.9%
O=C(c1ccc(F)cc1)c1c[nH]c2ncc(-c3ccc(N4CCNCC4)nc3)cc12 | MTT | 10 µM, 48 h | viability | 94.7%
O=C(N/N=C1\C(=O)N(Cc2ccccc2)c2ccccc21)c1cc2ccccc2[nH]1 |  | 30 µM | inhibition | 98.4%
COc1ccc(C(=O)c2c[nH]c3ncc(-c4ccc(N5CCN(C(=O)OC(C)(C)C)CC5)nc4)cc23)cc1 | MTT | 10 µM, 48 h | viability | 88.1%
